# Screening results: PubChem, Johns Hopkins Ion Channel Center
# RGS4 inh: human RGS4 inhibition; AID 463165; 310,000 compounds, 0.45% hits; B-score at 10 µM; P49798; HEK293 M3R/RGS4 inducible, Fluo-4 calcium flux; active compounds read high; triggered by carbachol at its EC20;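 active = B-score, a plate-corrected calcium signal, over three deviations above library mean, with baseline fluorescence within five deviations of library mean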;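 note: RGS4 expression induced by doxycycline in cells with stable M3 receptor; B-score is computed from the integrated fluorescence ratio over baseline after carbachol; higher B-score means a larger calcium signal and so more RGS4 inhibition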
# Target sequence (P49798 whole entry, looked up): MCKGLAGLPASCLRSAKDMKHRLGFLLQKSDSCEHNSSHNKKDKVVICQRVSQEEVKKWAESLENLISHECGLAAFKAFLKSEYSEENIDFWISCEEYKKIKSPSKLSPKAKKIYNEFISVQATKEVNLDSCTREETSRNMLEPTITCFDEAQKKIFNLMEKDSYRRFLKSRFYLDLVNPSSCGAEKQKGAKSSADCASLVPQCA
# MrgX1 antag: human MrgX1 receptor antagonism, primary screen; Q96LB2; MRGX1-HEK293 calcium flux, Fluo-4, BAM8-22 antagonism; active compounds read low; B-score at 10 µM; 310,000 compounds, 1.3% hits; AID 588676;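 active = calcium-response B-score plate-corrected more than 3 library SD below zero, starting fluorescence within 5 deviations, no agonist response on first addition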;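 note: peak minus trough fluorescence over baseline after final BAM8-22 challenge near maximal dose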
# Target sequence (Q96LB2 whole entry, looked up): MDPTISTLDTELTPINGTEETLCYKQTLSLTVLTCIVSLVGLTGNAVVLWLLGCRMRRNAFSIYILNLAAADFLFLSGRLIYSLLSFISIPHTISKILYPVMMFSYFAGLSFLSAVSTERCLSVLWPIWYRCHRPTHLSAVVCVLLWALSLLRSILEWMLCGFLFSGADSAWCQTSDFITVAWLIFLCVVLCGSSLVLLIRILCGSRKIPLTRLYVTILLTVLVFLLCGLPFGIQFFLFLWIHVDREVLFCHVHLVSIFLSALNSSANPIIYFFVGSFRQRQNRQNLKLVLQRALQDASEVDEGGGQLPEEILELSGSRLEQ
# RGS4 act: potentiators or activators of RGS4; AID 463111; HEK293 M3R/inducible RGS4, carbachol calcium flux Fluo4; active compounds read low; 310,000 compounds, 0.92% hits; B-score at 10 µM;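 active = B-score of the integrated calcium signal more than 4 SD below the library mean, with starting fluorescence not abnormally high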;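 note: negative B-score means reduced calcium response which marks RGS4 activation or potentiation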
#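 Also added: carbachol at ECmax as muscarinic agonist stimulus; Assay system: HEK293 cells with stable M3R and inducible RGS4; Timing: overnight RGS4 induction, 30 min dye load 37 °C, 20 min compound RT; Measured by: Fluo4-AM (2 µM) calcium-flux fluorescence, kinetic read.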
# MrgX1 PAM: human MrgX1 positive allosteric modulation, primary screen. Q96LB2. B-score at 10 µM. 310,000 compounds, 0.63% hits. MrgX1-HEK293, Fluo-4 calcium flux, FDSS; active compounds read high;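 active = plate-corrected calcium response at least 3 library SD above typical, normal starting fluorescence, not activating the receptor alone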;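 note: compound read alongside a low EC10 to EC30 dose of BAM8-22 agonist; peak minus trough fluorescence over baseline measured at the second addition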
# MrgX1 agonist: agonists of human MrgX1 receptor | Q96LB2 | MrgX1-HEK293 cells, Fluo-4 calcium fluorescence, agonist mode; active compounds read high | B-score at 10 µM | 310,000 compounds, 0.44% hits;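 active = calcium response B-score plate-corrected fluorescence ratio at least 3 library SD, with starting fluorescence B-score inside 5 SD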
#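 Test system: Stable human MrgX1 HEK293 cell line | Schedule: Overnight plating before 1 h dye loading | Read-out basis: Baseline-normalised fluorescence change ratio, B-scored | Detection: Kinetic calcium dye fluorescence, Fluo-4 NW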
# The depositor's hits bear a star; i = inactive; . = no result shown. This is a sample that favours compounds with a hit; in the whole collection about 3.5% have one here.
SMILES,RGS4 inh,MrgX1 antag,RGS4 act,MrgX1 PAM,MrgX1 agonist
CCOc1ccc(-n2nc3c(=O)n(CCN4CCCCC4)nc(C)c3c2C)cc1,i,i,-8.5*,i,i
CSc1cccc(NC(=O)C2CCN(S(=O)(=O)c3ccc(F)cc3)CC2)c1,i,i,i,i,i
CC(C)C[C@H](NC(=O)NCc1ccc(F)cc1)C(=O)O,i,i,i,i,i
CCNC(=S)N1CCN(c2nc(-c3cccc(OC)c3)cs2)CC1,i,i,i,i,i
Cn1c2ccccc2c(=O)c2c(=O)n(-c3ccccc3)c(C3CCCCC3)nc21,i,i,i,i,i
Cc1ccc(NS(=O)(=O)c2c(C)noc2C)cc1,i,i,i,i,i
O=C(COC(=O)CCc1ccc(S(=O)(=O)N2CCOCC2)cc1)NCc1ccccc1,i,i,i,6.8*,i
CCOC(=O)C[C@H]1c2ccccc2S(=O)(=O)N1Cc1cccc(C(F)(F)F)c1,i,i,i,i,i
COc1ccc(O[C@H]2C=C[C@@H](c3ccccc3)O[C@@H]2CO/N=C(\C)CCC(=O)OC[C@H]2O[C@H](c3ccccc3)C=C[C@@H]2Oc2ccc(OC)cc2)cc1,i,-7.2*,i,i,i
OC1(c2cccs2)CN(c2ccc(Br)cc2)C2=[N+]1CCCS2 (stereo unspecified),i,i,-7.2*,13*,i
O=C(O)c1ccccc1C(=O)Nc1cccc([N+](=O)[O-])c1,i,i,i,i,i
Cc1onc(-c2ccccc2)c1C(=O)Nc1ccccc1NC(=O)c1c(-c2ccccc2)noc1C,i,i,i,i,i
Cc1nc2ccccn2c1C(=O)N/N=C/c1ccc([N+](=O)[O-])o1,i,-6*,i,i,i
COc1ccc(CNC(=O)CN(C)S(=O)(=O)c2ccc(Cl)cc2)cc1,i,i,i,i,i
CCN=C1S/C(=C\c2ccc(-c3cccc(C(=O)O)c3)o2)C(=O)N1CC,i,i,i,i,i
N=c1oc2cc(O)ccc2cc1C(=O)Nc1ccc(Br)cc1,i,-7*,i,i,i
CC(OC(=O)CCCC(=O)Nc1ccccc1)C(=O)c1ccccc1 (stereo unspecified),i,i,i,i,i
O=C(NCc1ccco1)c1sc(=S)n2c1[nH]c(=O)c1ccccc12,i,i,i,i,57*
CCc1nc(C)c(C(=O)N2CCCC(C(=O)Nc3cccc(-c4cccc(C)c4)c3)C2)o1 (stereo unspecified),i,i,i,i,i
N#Cc1ccc(-c2cccs2)nc1SCc1cccnc1,i,i,i,i,i
CC1CCCCN1S(=O)(=O)c1ccc(C(=O)Nc2nnc(-c3ccncc3)o2)cc1 (stereo unspecified),i,i,i,i,i
CCOc1ccccc1C1C(C#N)=C(N)N(N(C)C)C2=C1C(=O)CCC2 (stereo unspecified),i,i,i,i,i
O=C(Nc1cccc(NC(=O)c2ccc(-c3ccc(Br)cc3)o2)c1)c1ccccc1,i,-4.6*,i,i,i
CCOc1cc(/C=C2/C(=O)ON=C2C)ccc1O,i,i,i,i,33*
COc1ccccc1/C=C/C(=O)OCC(=O)NNC(=O)c1ccccc1,i,-5.2*,i,i,i
SMILES,RGS4 inh,MrgX1 antag,RGS4 act,MrgX1 PAM,MrgX1 agonist
COc1ccc2c(COC(=O)c3cccc(S(=O)(=O)NCC(C)C)c3)cc(=O)oc2c1,i,i,-7.2*,i,i
COc1ccc(CNC(=O)C2CCC(=O)N(CCCN3CCCC3=O)C2)c(OC)c1 (stereo unspecified),i,i,i,i,i
C=C(CC1([C@@H](NP(=O)(c2ccccc2)c2ccccc2)[C@H]2C[C@@H]2CCCC)CC1)c1ccccc1,i,-4.8*,i,i,i
O=[N+]([O-])c1cc([N+](=O)[O-])c(Oc2c(Cl)cccc2Cl)cc1NN1CCCCC1,i,i,i,i,i
COc1ccc2c(c1)[nH]c1c(N3CCN(Cc4ccc5c(c4)OCO5)CC3)ncnc12,i,-6.1*,i,i,i
COc1cccc(CNc2ccc(F)c([N+](=O)[O-])c2)c1O,i,i,i,18*,i
COCCNC(=O)C(c1ccco1)N(C(=O)Cn1nnc2ccccc21)c1ccc(C)cc1C (stereo unspecified),i,i,i,7.9*,i
Cc1ccc(S(=O)(=O)N2CCC(=O)N(C(COCc3ccc(Cl)c(Cl)c3)Cc3ccccc3)CC2)cc1 (stereo unspecified),i,-6.1*,i,i,i
O=C(COC(=O)c1ccco1)Nc1nc2ccc([N+](=O)[O-])cc2s1,i,i,i,i,i
Cn1nnnc1Sc1c(Cl)cccc1[N+](=O)[O-],i,-5.6*,i,i,i
COc1ccc(/C=C(\C#N)C(=O)c2c(C)[nH]c3ccccc23)cc1OC,i,i,i,i,32*
Cc1ccc(C)c(-c2cc(C(=O)Nc3cccnc3)c3ccccc3n2)c1,i,i,-7.6*,i,i
CC1=C/C(=N\OS(=O)(=O)c2ccccc2)C(C(C)C)=CC1=O,.,-4.6*,.,i,i
COc1ccc(C2=Nn3c(nnc3-c3ccccn3)SC2)cc1OC,i,i,i,i,i
CCCCn1c(=O)c2ccccc2n2c(=S)[nH]nc12,i,-5.4*,i,i,i
Cc1cccc(OC(=O)Cn2c(C(F)(F)F)nc3ccccc32)c1,i,i,i,i,i
O=C(OC1CCCCC1)c1ccc(NC(=O)C2CCCCC2)cc1,i,i,-7*,i,i
Cn1cc(/C=N/n2cnc3sc4c(c3c2=O)CCCC4)c2ccccc21,i,i,i,i,i
Cc1ccc(C)c(N(CC(=O)N2CCCCCC2)S(C)(=O)=O)c1,i,i,i,i,i
COc1cc(C(=O)N/N=C/c2ccc3c(c2)c2ccccc2n3C)ccc1O,i,i,i,i,i
CC(Nc1nc(-c2cccnc2)nc2ccccc12)c1ccc(F)cc1 (stereo unspecified),i,i,-7.1*,i,i
CCCCN(C(=O)C1CC(=O)N(Cc2ccc(C)cc2)C1)c1c(N)n(CC(C)C)c(=O)[nH]c1=O (stereo unspecified),i,-7.2*,i,i,i
c1ccc(-c2nc(-n3nc4ccccc4n3)nc3ccccc23)cc1,i,i,-7.2*,i,i
COCCCn1cnc2c(c1=O)c1nc3ccccc3nc1n2-c1ccc(C)cc1,i,i,i,i,i
